ChEMBL document CHEMBL1130080, “Structure-activity relationships of diverse Annonaceous acetogenins against multidrug resistant human mammary adenocarcinoma (MCF-7/Adr) cells” (J Med Chem, 1997)
≈ marks a conversion by molar mass, not a printed value.

Legend:
NCI/ADR-RES = experiment: Cytotoxicity against MCF-7/Adr cells.; format: functional, cell-based, Homo sapiens
Summary of the method: (§1)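 MCF-7/Adr cells kept in RPMI with 10% heat-inactivated FCS and 1% pen/strep, plated at 15 000 cells/mL on poly(D-lysine)-coated plates, left overnight at 37 °C. Day 1: compound added in 95% ethanol (1% by volume). Incubated 6 more days, growth read by BCA protein assay (A570), normalized to vehicle wells, n = 4. IC50 from linear regression through three points spanning 50%; R value from that regression.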

[1] = Statistical significance of IC 50 values; Expressed as R value; format: ADME; summary of the method: as §1
[2] = Bullaticin index relates the IC50 values by normalizing to the value of bullatacin for easy comparison.; format: ADME
Summary of the method: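 Index is IC50 of each compound divided by bullatacin's IC50, from the same 6-day BCA protein growth assay in MCF-7/Adr cells, n = 4.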

## COc1cccc2c1C(=O)c1c(O)c3c(c(O)c1C2=O)C[C@@](O)(C(=O)CO)C[C@@H]3O[C@H]1C[C@H](N)[C@H](O)[C@H](C)O1 [DOXORUBICIN]
NCI/ADR-RES
  IC50: 5.37 µg/mL (≈ 9.88 µM)
[1]
  Activity: 1
[2]
  Bullatacin index: 258.5

## CCCCCCCCCCCC[C@@H](O)[C@H]1CC[C@H]([C@H]2CC[C@H]([C@H](O)CCCCCC[C@@H](O)CC3=C[C@H](C)OC3=O)O2)O1
NCI/ADR-RES
  IC50: > 1 µg/mL

## CCCCCCCCCC[C@@H](O)[C@@H]1CC[C@H]([C@H](O)CC[C@H](O)[C@@H]2CC[C@@H](CCCCCCC[C@@H](O)CC3=C[C@H](C)OC3=O)O2)O1 [SYLVATICIN]
[1]
  Activity: 0.94
[2]
  Bullatacin index: 2.76

## CCCCCCCCCCCC[C@@H](O)[C@H]1CC[C@H]([C@H]2CC[C@H]([C@H](O)CC[C@H](O)CCCCCCCCC3=C[C@H](C)OC3=O)O2)O1
NCI/ADR-RES
  IC50: 1.4 µg/mL (≈ 2.2 µM)
[1]
  Activity: 1
[2]
  Bullatacin index: 67.2

## CC[C@]1(O)C[C@H]2CN(CCc3c([nH]c4ccccc34)[C@@](C(=O)OC)(c3cc4c(cc3OC)N(C=O)[C@H]3[C@@](O)(C(=O)OC)[C@H](OC(C)=O)[C@]5(CC)C=CCN6CC[C@]43[C@@H]65)C2)C1 [VINCRISTINE]
NCI/ADR-RES
  IC50: 2.93 µg/mL (≈ 3.55 µM)
[1]
  Activity: 1
[2]
  Bullatacin index: 141.3

## CCCCCCCCCCCC[C@H](O)[C@@H](O)CC[C@H](O)[C@@H]1CC[C@@H](CCC[C@H](O)[C@@H](O)CC[C@@H](O)CC2=C[C@H](C)OC2=O)O1
NCI/ADR-RES
  IC50: > 1 µg/mL

## CCCCCCCCCCCC[C@@H](O)[C@H]1CC[C@H]([C@H](O)CCCC[C@H](O)CCCCC[C@@H](O)CC2=C[C@H](C)OC2=O)O1 [ANNONACIN]
[1]
  Activity: 0.99
[2]
  Bullatacin index: 4.19

## CCCCC[C@H](O)CCCC[C@H](O)[C@H]1CC[C@H]([C@H]2CC[C@H]([C@H](O)CCCCCCCCCCCCC3=C[C@H](C)OC3=O)O2)O1 [MOTRILIN]
[1]
  Activity: 0.99
[2]
  Bullatacin index: 1.23

## CCCCCCCCCC[C@H](O)[C@H]1CC[C@H]([C@H](O)CC[C@H](O)[C@@H]2CC[C@@H](CCCCCCC[C@@H](O)CC3=C[C@H](C)OC3=O)O2)O1 [BULLATALICIN]
[1]
  Activity: 0.98
[2]
  Bullatacin index: 4.72

## CCCCCCCCCC[C@@H](O)[C@H]1CC[C@@H]([C@H]2CC[C@H]([C@H](O)CCCCCCCCCC[C@@H](O)CC3=C[C@H](C)OC3=O)O2)O1 [TRILOBACIN]
NCI/ADR-RES
  IC50: 59.9 µg/mL (≈ 96.2 µM)
[1]
  Activity: 0.98
[2]
  Bullatacin index: 2.89

## CCCCCCCCCCCCCC[C@@H](O)[C@H](O)CC[C@H](O)[C@@H]1CC[C@@H](CCCCC[C@@H](O)CC2=C[C@H](C)OC2=O)O1 [GIGANTETROCIN A]
[1]
  Activity: 0.97
[2]
  Bullatacin index: 0.5

## CCCCCCCCCC[C@@H](O)[C@@H]1CC[C@@H]([C@@H]2CC[C@@H]([C@H](O)CCCCCCCCCC(O)CC3=CC(C)OC3=O)O2)O1 (stereo not given in full) [BULLATACIN]
NCI/ADR-RES
  IC50: 10.8 µg/mL (≈ 17.7 µM)
[1]
  Activity: 0.97
[2]
  Bullatacin index: 1

## CCCCCCCCCCCC/C=C\CC[C@@H](O)[C@H](O)CC[C@H](O)[C@@H]1CC[C@@H](CCCCC[C@@H](O)CC2=C[C@H](C)OC2=O)O1
[1]
  Activity: 0.98
[2]
  Bullatacin index: 5.26

## CCCCCCCCCCCC[C@H](O)[C@H]1CC[C@H]([C@H]2CC[C@H]([C@H](O)CCCCCCCC[C@@H](O)CC3=C[C@H](C)OC3=O)O2)O1 [SQUAMOTACIN]
[1]
  Activity: 1
[2]
  Bullatacin index: 6.79

## CCCCCCCCCCCC[C@@H](O)[C@H](O)CC[C@H](O)[C@@H]1CC[C@@H](CCC[C@H](O)[C@@H](O)CC[C@@H](O)CC2=C[C@H](C)OC2=O)O1
NCI/ADR-RES
  IC50: > 1 µg/mL

## CC[C@]1(O)C[C@@H]2CN(CCc3c([nH]c4ccccc34)[C@@](C(=O)OC)(c3cc4c(cc3OC)N(C)[C@H]3[C@@](O)(C(=O)OC)[C@H](OC(C)=O)[C@]5(CC)C=CCN6CC[C@]43[C@@H]65)C2)C1 [VINBLASTINE]
NCI/ADR-RES
  IC50: 390 µg/mL (≈ 481 µM)
[1]
  Activity: 1
[2]
  Bullatacin index: 18.8
